Source: PubChem BioAssay
Statin myotox sup: suppression of simvastatin myotoxicity; C2C12 myotubes + simvastatin, ATP luminescence, 48 h; scaled: DMSO 0, geranylgeraniol control 100; rescue of ATP level, % at 7.49 µM; actives 0.78% (n = 330,000);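 active = mean ATP rescue above about 67%, or every replicate alone reaching that limit, limit read from the data, passing the limit was not always enough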;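 also: myotubes were challenged with 10 µM simvastatin during compound exposure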
DENV2 CPE: protects cells from dengue virus 2 cytopathic effect | DENV2-infected cells, cytopathic effect rescue, plate reader | CPE inhibition, % at 9.99 µM | actives 1.7% (n = 350,000) | AID 651640; in the data active = CPE inhibition above about 20%, passing the limit was not always enough; tested in BHK-21 cells;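 also: 0% = median of neutral control wells and 100% = median of positive control wells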
Cneo AK release: Cryptococcus neoformans lysis via adenylate kinase release; AID 651654; C. neoformans lysis, adenylate kinase release luminescence, 4 h; normalised: neutral wells 0, clomiphene wells 100; actives 0.2% (n = 360,000); lysis activity, % at 15 µM;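 active = mean lysis activity across replicates of at least 80%, whatever share of replicates individually reach that level; inactive = mean lysis activity below 80%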
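Test system: log-phase Cryptococcus neoformans yeast cells; Quantity: yeast cell density of 5 × 10^6 cells/mL; Buffer or medium: YPD; Doses: single compound concentration per well; Timing: 4 h at 37 °C static, read 1 h later; Measured by: AK luminescence; Read-out basis: lysis from increased AK signal; Control set: Clomiphene as positive control.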
Xi reactivation: reactivates the inactive X chromosome in mouse fibroblasts; activation, % at 7.58 µM; XiGFP mouse fibroblasts, % GFP-positive cells imaging, 3 d; cells co-treated with 5-aza-dC sensitizer; scaled so ellipticine positive control = 100%; actives 0.055% (n = 360,000);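 active = mean normalized replicate activation at least 10% and every replicate at or above 10%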;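 also: 0% = median of on-plate neutral control wells and 100% = ellipticine 6 µM median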
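Material: XiGFP fibroblasts, SV40-immortalized; Buffer or medium: DMEM containing 5-aza-dC; Compound dosing: single point; Times: 3 days compound exposure.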
* = called active by the depositor. Sampled rows, rich in hits. Any-hit rate of the full collection: about 2.1%.

What do the screens show for `Cc1noc(C)c1S(=O)(=O)Nc1ccc2c(c1)CC(=O)N([C@H](C)CO)C[C@H](C)[C@H](CN(C)Cc1ccc3c(c1)OCO3)O2`?
Statin myotox sup: 6; DENV2 CPE: 51*; Cneo AK release: 0; Xi reactivation: 0

How did CC(=O)N(C)C[C@H]1Oc2ncc(-c3ccc(F)cc3)cc2C(=O)N([C@@H](C)CO)C[C@H]1C do in these assays?
Statin myotox sup: 1; DENV2 CPE: 10; Cneo AK release: 5; Xi reactivation: 0

What do the screens show for `O=C(N[C@H]1CC[C@H](CCNC(=O)C2CCCC2)O[C@@H]1CO)c1ccncc1`?
Statin myotox sup: 3; DENV2 CPE: 25*; Cneo AK release: 3; Xi reactivation: 0

What do the screens show for `CCOCCCN1CN(S(=O)(=O)c2ccc(Cl)cc2)c2nc3ccccc3nc21`?
Statin myotox sup: 133*; Cneo AK release: 0

How did COc1ccc(NC(=O)Nc2ccc3c(c2)C(=O)N([C@H](C)CO)C[C@H](C)[C@H](CN(C)C(=O)CCCN(C)C)OCCCC[C@@H](C)O3)cc1 do in these assays?
DENV2 CPE: 2; Cneo AK release: -1; Xi reactivation: 0

Results for CCCCc1cc(=O)oc2cc(C)cc(OCC(=O)N3CCC(C(N)=O)CC3)c12 ?
Statin myotox sup: -16; DENV2 CPE: 61*; Cneo AK release: -2

Results for CO[C@@H]1CN(C)C(=O)c2cc(NC(C)=O)ccc2OC[C@@H](C)N(C(=O)CC2CC2)C[C@H]1C ?
Statin myotox sup: -17; DENV2 CPE: 27*; Cneo AK release: 2

What do the screens show for `O=S(=O)(Nc1cc2nc3ccccc3nc2n1Cc1ccccc1)c1ccc(Cl)cc1`?
Xi reactivation: 78*

Results for O=C(Nc1ccccc1F)N1CC(=O)N2[C@H](CO)[C@H](c3ccc(-c4ccccc4)cc3)[C@@H]2C1 ?
DENV2 CPE: -1; Xi reactivation: 0

How did C[C@@H]1CN([C@H](C)CO)C(=O)c2cc(NC(=O)C3CCCCC3)ccc2O[C@@H](C)CCCCO[C@H]1CN(C)C(=O)Nc1ccc(F)cc1 do in these assays?
DENV2 CPE: 0; Cneo AK release: 1; Xi reactivation: -1

What do the screens show for `C[C@H](CO)N1C[C@H](C)[C@H](CN(C)C(=O)Nc2ccc(F)cc2)Oc2ncc(C3=CCCCC3)cc2C1=O`?
Statin myotox sup: -34; DENV2 CPE: 33*; Cneo AK release: 8; Xi reactivation: 1

How did COc1ccc(CCNC(=O)c2ccc(N3CCCC3=O)cc2)cc1 do in these assays?
Statin myotox sup: 114*; Cneo AK release: 2

What do the screens show for `O=C(C[C@H]1CC[C@H]2[C@@H](COC[C@H](O)CN2C(=O)Nc2ccccc2)O1)NCCc1ccncc1`?
Statin myotox sup: -9; DENV2 CPE: 53*; Cneo AK release: 43; Xi reactivation: 0

How did O=C(C[C@H]1C[C@H]2c3cc(NC(=O)NC4CCCCC4)ccc3O[C@H]2[C@@H](CO)O1)NC1CCCC1 do in these assays?
DENV2 CPE: 4; Xi reactivation: 0

How did O=S(=O)(NCC[C@@H]1CC[C@H](NS(=O)(=O)c2cccc(F)c2)[C@H](CO)O1)c1cccc(F)c1 do in these assays?
DENV2 CPE: inconclusive; Xi reactivation: 1

What do the screens show for `Cc1ccc(OCCNC(=O)/C=C/c2ccccc2)cc1`?
Statin myotox sup: 8; DENV2 CPE: 28*; Xi reactivation: 0

How did Cc1cccc(NC(=O)c2cccc(S(=O)(=O)N(C)C3CCCCC3)c2)n1 do in these assays?
Statin myotox sup: 11; DENV2 CPE: 21*; Cneo AK release: -1; Xi reactivation: 0

What do the screens show for `Cc1ccc(C)c(CSC2=NN3CCCC(=O)N=C3S2)c1`?
Statin myotox sup: 16; DENV2 CPE: -1; Xi reactivation: 19*

What do the screens show for `COc1ccc(CN(C)C[C@@H]2Oc3c(NC(=O)c4ccc(-c5nccs5)cc4)cccc3C(=O)N([C@@H](C)CO)C[C@H]2C)cc1`?
Statin myotox sup: 29; DENV2 CPE: 5; Cneo AK release: 2

What do the screens show for `Cc1ccc(S(=O)(=O)NCC[C@@H]2CC[C@H](NC(=O)CCN3CCCCC3)[C@H](CO)O2)cc1`?
Statin myotox sup: 12; DENV2 CPE: 73*; Cneo AK release: -4; Xi reactivation: 0

How did O=C(C[C@@H]1CC[C@@H](NC(=O)C2CC2)[C@@H](CO)O1)NCCCN1CCOCC1 do in these assays?
Statin myotox sup: 3; DENV2 CPE: -3; Cneo AK release: 10; Xi reactivation: 0

What do the screens show for `NC(=O)CC(NC(=O)c1cccc(Br)c1)c1ccc(NC2CCN(Cc3ccccc3)CC2)c([N+](=O)[O-])c1` (stereo not given)?
Statin myotox sup: 10; DENV2 CPE: 70*; Cneo AK release: 0; Xi reactivation: 1
